# Key:
# Saccharomyces cerevisiae [1] = experiment: Growth inhibition of COX17-deficient Saccharomyces cerevisiae YLL009C mutant at 20 ug/disc after 24 to 48 hrs by agar diffusion assay; type: functional; details: read-out: DIZ
# Procedure, shortened: (§1)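 S. cerevisiae deletion mutants or wild type grown on YPD, seeded into liquid agar medium at an optical density of 0.1. 6 mm paper discs soaked with methanolic compound solution were placed on the plates and incubated at 30 °C. Growth was checked after 1 and 2 days, and the inhibition zone diameter was recorded in mm.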
# Saccharomyces cerevisiae [2] = experiment: Growth inhibition of GSH2-deficient Saccharomyces cerevisiae YOL049W mutant at 20 ug/disc after 24 to 48 hrs by agar diffusion assay; type: functional; details: read-out: DIZ; procedure, shortened: as §1
# Saccharomyces cerevisiae [3] = experiment: Growth inhibition of GTT2-deficient Saccharomyces cerevisiae YLL060C mutant at 20 ug/disc after 24 to 48 hrs by agar diffusion assay; type: functional; details: read-out: DIZ; procedure, shortened: as §1
# Saccharomyces cerevisiae [4] = experiment: Growth inhibition of PST2-deficient Saccharomyces cerevisiae YDR032C mutant at 20 ug/disc 24 to 48 hrs by agar diffusion assay; type: functional; details: read-out: DIZ; procedure, shortened: as §1
# Saccharomyces cerevisiae [5] = experiment: Growth inhibition of SOD2-deficient Saccharomyces cerevisiae YHR008C mutant at 20 ug/disc 24 to 48 hrs by agar diffusion assay; type: functional; details: read-out: DIZ; procedure, shortened: as §1
# Saccharomyces cerevisiae [6] = experiment: Growth inhibition of SOD1-deficient Saccharomyces cerevisiae YJR104C mutant at 20 ug/disc after 24 to 48 hrs by agar diffusion assay; type: functional; details: read-out: DIZ; procedure, shortened: as §1
# A498 = experiment: Cytotoxicity against human A498 cells after 24 hrs by MTT assay; type: functional, cell-based; details: A498, 24 h
# Procedure, shortened: (§2)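 MTT assay. Cells were seeded at 50,000 cells/mL in medium with 10% fetal calf serum and grown for two days at 37 °C, 10% CO2. Serial dilutions of compound were then added for 24 h. MTT was added (final 0.5 mg/mL) for 2 h, and the formazan was pelleted, washed, dissolved in isopropanol with 0.4% HCl and read at 590 nm. IC50 is the concentration giving 50% of untreated-control absorbance, taken from dose-response curves; mean of two parallel experiments.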
# MCF7 [7] = experiment: Cytotoxicity against human MCF7 cells after 24 hrs by MTT assay; type: functional, cell-based; details: MCF7, 24 h; procedure, shortened: as §2
# MDA-MB-231 = experiment: Cytotoxicity against human MDA-MB-231 cells; type: functional
# Hs-578T = experiment: Cytotoxicity against human Hs578T cells; type: functional
# MCF7 [8] = experiment: Cytotoxicity against human MCF7 cells; type: functional
# PC-3 = experiment: Cytotoxicity against human PC3 cells; type: functional
# SN12C = experiment: Cytotoxicity against human SN12C cells; type: functional
# SK-OV-3 = experiment: Cytotoxicity against human SKOV3 cells; type: functional
# NCI/ADR-RES = experiment: Cytotoxicity against human NCI/ADR-RES cells; type: functional
# OVCAR-4 = experiment: Cytotoxicity against human OVCAR4 cells; type: functional
# OVCAR-5 = experiment: Cytotoxicity against human OVCAR5 cells; type: functional
# IGROV-1 = experiment: Cytotoxicity against human IGROV1 cells; type: functional
# OVCAR-3 = experiment: Cytotoxicity against human OVCAR3 cells; type: functional
# SK-MEL-28 = experiment: Cytotoxicity against human SK-MEL-28 cells; type: functional
# U-251 = experiment: Cytotoxicity against human U251 cells; type: functional
# LOX IMVI = experiment: Cytotoxicity against human LOXIMVI cells; type: functional
# SF-268 = experiment: Cytotoxicity against human SF268 cells; type: functional
# HCT-15 = experiment: Cytotoxicity against human HCT15 cells; type: functional
# COLO 205 = experiment: Cytotoxicity against human COLO205 cells; type: functional
# NCI-H460 = experiment: Cytotoxicity against human NCI-H460 cells; type: functional
# NCI-H23 = experiment: Cytotoxicity against human NCI-H23 cells; type: functional
# A549 = experiment: Cytotoxicity against human A549 cells; type: functional
# EKVX = experiment: Cytotoxicity against human EKVX cells; type: functional
# HOP-62 = experiment: Cytotoxicity against human HOP62 cells; type: functional
# MOLT-4 = experiment: Cytotoxicity against human MOLT4 cells; type: functional
# HL-60 = experiment: Cytotoxicity against human HL60 cells; type: functional
# [9] = read-out: pLC50 (the source's name) (converted)
smiles,measurement,setting,value
CC1=C([Se]CC(OC(=O)[C@@H](CSSC(C)(C)C)NC(=O)C(C)(C)C)C(=O)NCCCCCC(=O)OCc2ccccc2)C(=O)c2ccccc2C1=O (stereo not given in full),zone of inhibition at 20 µg/disc,Saccharomyces cerevisiae [1],0 mm
same,zone of inhibition at 20 µg/disc,Saccharomyces cerevisiae [2],0 mm
same,zone of inhibition at 20 µg/disc,Saccharomyces cerevisiae [3],12 mm
same,zone of inhibition at 20 µg/disc,Saccharomyces cerevisiae [4],11 mm
same,zone of inhibition at 20 µg/disc,Saccharomyces cerevisiae [5],0 mm
same,zone of inhibition at 20 µg/disc,Saccharomyces cerevisiae [6],12 mm
same,IC50,A498,13 µM
same,IC50,MCF7 [7],8 µM
same,GI50,MDA-MB-231,1.91 µM
same,LC50,MDA-MB-231,9.33 µM
same,TGI,MDA-MB-231; read-out: pTGI (converted),4.27 µM
same,GI50,Hs-578T,2.19 µM
same,LC50,Hs-578T,> 100 µM
same,TGI,Hs-578T; read-out: pTGI (converted),5.5 µM
same,GI50,MCF7 [8],3.02 µM
same,LC50,MCF7 [8],50.1 µM
same,TGI,MCF7 [8]; read-out: pTGI (converted),9.77 µM
same,GI50,PC-3,1.51 µM
same,LC50,PC-3,8.71 µM
same,TGI,PC-3; read-out: pTGI (converted),3.63 µM
same,GI50,SN12C,2 µM
same,LC50,SN12C,7.59 µM
same,TGI,SN12C; read-out: pTGI (converted),3.89 µM
same,GI50,SK-OV-3,1.55 µM
same,LC50,SK-OV-3,5.5 µM
same,TGI,SK-OV-3; read-out: pTGI (converted),2.95 µM
same,GI50,NCI/ADR-RES,3.39 µM
same,CC50,NCI/ADR-RES; [9],> 100 µM
same,TGI,NCI/ADR-RES; read-out: pTGI (converted),11.5 µM
same,GI50,OVCAR-4,1.58 µM
same,LC50,OVCAR-4,5.62 µM
same,TGI,OVCAR-4; read-out: pTGI (converted),2.95 µM
same,GI50,OVCAR-5,2.57 µM
same,LC50,OVCAR-5,17.4 µM
same,TGI,OVCAR-5; read-out: pTGI (converted),5.5 µM
same,GI50,IGROV-1,1.91 µM
same,LC50 (concentration killing 50% of cells),IGROV-1,7.08 µM
same,TGI,IGROV-1; read-out: pTGI (converted),3.63 µM
same,GI50,OVCAR-3,1.86 µM
same,LC50,OVCAR-3,6.17 µM
same,TGI,OVCAR-3; read-out: pTGI (converted),3.39 µM
same,GI50,SK-MEL-28,1.91 µM
same,LC50,SK-MEL-28,6.46 µM
same,TGI,SK-MEL-28; read-out: pTGI (converted),3.55 µM
same,GI50,U-251,1.26 µM
same,LC50,U-251,6.31 µM
same,TGI,U-251; read-out: pTGI (converted),2.82 µM
same,GI50,LOX IMVI,2.57 µM
same,LC50,LOX IMVI,42.7 µM
same,TGI,LOX IMVI; read-out: pTGI (converted),7.59 µM
same,GI50,SF-268,1.91 µM
same,LC50,SF-268,6.46 µM
same,TGI,SF-268; read-out: pTGI (converted),3.55 µM
same,GI50,HCT-15,3.24 µM
same,LC50,HCT-15,66.1 µM
same,TGI,HCT-15; read-out: pTGI (converted),12.9 µM
same,GI50,COLO 205,1.82 µM
same,CC50,COLO 205; [9],6.76 µM
same,TGI,COLO 205; read-out: pTGI (converted),3.47 µM
same,GI50,NCI-H460,0.631 µM
same,LC50,NCI-H460,9.55 µM
same,TGI,NCI-H460; read-out: pTGI (converted),2.51 µM
same,GI50,NCI-H23,2.4 µM
same,LC50,NCI-H23,> 100 µM
same,TGI,NCI-H23; read-out: pTGI (converted),7.08 µM
same,GI50,A549,2.09 µM
same,LC50,A549,> 100 µM
same,TGI,A549; read-out: pTGI (converted),5.37 µM
same,GI50,EKVX,2.24 µM
same,LC50,EKVX,> 100 µM
same,TGI,EKVX; read-out: pTGI (converted),5.37 µM
same,GI50,HOP-62,1.02 µM
same,LC50,HOP-62,9.12 µM
same,TGI,HOP-62; read-out: pTGI (converted),3.02 µM
same,GI50,MOLT-4,3.24 µM
same,LC50,MOLT-4,> 100 µM
same,TGI,MOLT-4; read-out: pTGI (converted),9.55 µM
same,GI50,HL-60,2.51 µM
same,LC50,HL-60,> 100 µM
same,TGI,HL-60; read-out: pTGI (converted),6.03 µM

# — ChEMBL document CHEMBL2177069, “Novel peptidomimetic compounds containing redox active chalcogens and quinones as potential anticancer agents” (Eur J Med Chem, 2012)
